Data: ChEMBL document CHEMBL1811910, “Semisynthetic analogues of the marine cembranoid sarcophine as prostate and breast cancer migration inhibitors” (Bioorg Med Chem, 2011)
Calls of active or inactive are those of the source. The calls are words filed in the database; no cut-off is given here.

Tests used:
PC-3 [1] = assay: Antimigratory activity against human PC3 cells at 50 uM after 24 hrs by wound healing assay; type: functional, cell-based
In short: (§1)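 Cells grown to >90% confluent monolayer in RPMI 1640 with 10% FBS, glutamine, penicillin/streptomycin at 37 °C, 5% CO2, then scratched with a sterile 200 µL pipette tip. Compounds added in DMSO, in triplicate; PMH 200 µM positive control, DMSO vehicle control. After 24 h serum-starved incubation, cells were fixed and Diff Quick stained. Migrated cells counted in ≥3 random 400× fields, reported as mean ± SEM.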

MDA-MB-231 [2] = assay: Antiproliferative activity against human MDA-MB-231 cells at 5 to 50 uM after 24 hrs by MTT assay; type: functional, cell-based
In short: (§2)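 After 3-4 passages in RPMI 1640 with 10% FBS, cells were seeded at 8 × 10^3 per well and left to attach for 24 h. Medium was then replaced with serum-free RPMI containing compound at 50, 20, 10 or 5 µM. Viability was read by MTT conversion to formazan, and cell number was taken from a standard curve of plated cells, with cells kept in exponential growth.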

PC-3 [3] = assay: Antiproliferative activity against human PC3 cells at 5 to 50 uM after 24 hrs by MTT assay; type: functional, cell-based; in short: as §2
MDA-MB-231 [4] = assay: Antimigratory activity against human MDA-MB-231 cells at 50 uM after 24 hrs by wound healing assay; type: functional, cell-based; in short: as §1
PC-3 [5] = assay: Antimigratory activity against human PC3 cells after 24 hrs by wound healing assay; type: functional, cell-based; conditions: PC-3, 24 h; in short: as §1
MDA-MB-231 [6] = assay: Antiproliferative activity against human MDA-MB-231 cells after 24 hrs by MTT assay; type: functional, cell-based; conditions: MDA-MB-231, 24 h; in short: as §2
MDA-MB-231 [7] = assay: Antimigratory activity against human MDA-MB-231 cells after 24 hrs by wound healing assay; type: functional, cell-based; conditions: MDA-MB-231, 24 h; in short: as §1
MDA-MB-231 [8] = assay: Antimigratory activity against human MDA-MB-231 cells at 5 to 30 uM after 24 hrs by wound healing assay; type: functional, cell-based; in short: as §1
[9] = system: MDA-MB-231 (Homo sapiens); assay: Antimigratory activity against human MDA-MB-231 cells at 5 to 30 uM after 24 hrs by wound healing assay
PC-3 [10] = assay: Antimigratory activity against human PC3 cells at 200 uM after 24 hrs by wound healing assay; type: functional, cell-based; in short: as §1
MDA-MB-231 [11] = assay: Antimigratory activity against human MDA-MB-231 cells at 200 uM after 24 hrs by wound healing assay; type: functional, cell-based; in short: as §1

| Structure (SMILES) | Activity (PC-3 [1]) | Activity (MDA-MB-231 [2]) | Activity (PC-3 [3]) | Activity (MDA-MB-231 [4]) | further results |
| --- | --- | --- | --- | --- | --- |
| C=CCNC(=O)N(CC=C)C(=O)N(CC=C)C(=O)O[C@H]1CC/C(C)=C/[C@@H]2OC(=O)C(C)=C2CC/C(C)=C/CCC1=C | Active | inactive | inactive | Active | IC50 (PC-3 [5]): 24.3 µM |
| C=C1CC/C=C(\C)CCC2=C(C)C(=O)O[C@H]2/C=C(\C)CC[C@@H]1OC(=O)NC1CCCCC1 | Active |  | inactive |  | IC50 (MDA-MB-231 [6]): 45 µM; IC50 (MDA-MB-231 [7]): 17.2 µM; IC50 (PC-3 [5]): 15.5 µM; Activity (MDA-MB-231 [8]): Active; Activity [9]: Active |
| C=C1CC/C=C(\C)CCC2=C(C)C(=O)O[C@H]2/C=C(\C)CC[C@@H]1OC(=O)NCCCC | Active |  | inactive |  | IC50 (MDA-MB-231 [6]): 7 µM; IC50 (MDA-MB-231 [7]): 4.83 µM; Activity (MDA-MB-231 [8]): Active; Activity [9]: Active |
| CC1=C2CC/C(C)=C/CC[C@]3(C)O[C@H]3CC/C(C)=C/[C@@H]2OC1 |  | inactive | inactive | Active |  |
| CC1=C2CC/C(C)=C/CC[C@]3(C)O[C@H]3CC/C(C)=C/[C@@H]2OC1=O |  | inactive | inactive |  |  |
| CCCCO[C@H]1CC/C(C)=C/[C@@H]2OC(=O)C(C)=C2CC/C(C)=C/CC[C@]1(C)O |  |  | inactive |  | IC50 (MDA-MB-231 [6]): 20 µM; IC50 (MDA-MB-231 [7]): 30 µM; Activity (MDA-MB-231 [8]): inactive; Activity [9]: inactive |
| C=C1CC/C=C(\C)CCC2=C(C)C(=O)O[C@H]2/C=C(\C)CC[C@@H]1OC(=O)NCCCCC |  | inactive | inactive | Active |  |
| CC1=C2CC/C(C)=C/CC[C@]3(C)O[C@H]3CC/C(C)=C\[C@H]2OC1 | Active | inactive | inactive |  |  |
| C=C1CC/C=C(\C)CCC2=C(C)C(=O)O[C@H]2/C=C(\C)CC[C@@H]1O |  | inactive | inactive | Active |  |
| CCCO[C@H]1CC/C(C)=C/[C@@H]2OC(=O)C(C)=C2CC/C(C)=C/CC[C@]1(C)O | Active | inactive | inactive | Active |  |
| CC1=C2CC/C(C)=C/CC[C@](C)(O)[C@@H](O)CC/C(C)=C/[C@@H]2OC1=O |  | inactive | inactive | Active |  |
| C=C1CC/C=C(\C)CCC2=C(C)C(=O)O[C@H]2/C=C(\C)CC[C@@H]1OC(=O)Nc1ccccc1 | Active | inactive | inactive | Active | IC50 (PC-3 [5]): 16.3 µM |
| C=C1CC/C=C(\C)CCC2=C(C)C(=O)O[C@H]2/C=C(\C)CC[C@@H]1OC(=O)NCCCCl |  | inactive | inactive |  |  |
| O=C1NC(=O)/C(=C/c2ccc(O)cc2)N1 |  |  |  |  | Activity (PC-3 [10]): Active; Activity (MDA-MB-231 [11]): Active |
| C=C1CC/C=C(\C)CCC2=C(C)C(=O)O[C@H]2/C=C(\C)CCC1=O |  | inactive | inactive |  |  |
| CO[C@H]1CC/C(C)=C/[C@@H]2OC(=O)C(C)=C2CC/C(C)=C/CC[C@]1(C)O |  | inactive | inactive |  |  |
